Values joined by “and” are separate entries in the source; they are usually repeats but may differ in a detail not shown here. Equal entries are not always repeated. One block for each compound: values may come before it.
Columns and labels:
[1] = Partition coefficient in 1-octanol/water system; type: physicochemical
Method in brief: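 1-Octanol/water partition coefficient determined with the U-14C-labeled esters, read by radioactivity.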

[2] = target: GABA-A receptor; anion channel; assay: Inhibition of [3H]GABA binding to synaptic membranes from rat cerebellum; type: tissue-based
Method in brief: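 [3H]GABA (15 nM) binding to rat cerebellum synaptic membranes. At least two concentrations above and below IC50, each at least in triplicate. IC50 was obtained by fitting linearized transformations of the data.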

Rattus norvegicus [3] = species: Rattus norvegicus; assay: Enzymatic hydrolysis of cholesteryl [14C]-compound by Rat Brain Homogenate at 10 min; type: functional
Method in brief: (§1)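 Cholesteryl-[14C]GABA ester (3 mg/mL) incubated at 37 °C with rat brain homogenate 10,000g supernatant (S1; 0.8 mg/mL protein). Aliquots were quenched with ethanol and run on silica TLC (CHCl3/MeOH/HOAc 18:6:1) to quantify unreacted substrate (nmol). Control was the initial substrate amount.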

Mus musculus [4] = assay: Anticonvulsant activity is the ability to delay the onset of bicuculline induced seizures in mouse at 24 hr after pretreament with compound (30 mg/kg, ip); type: functional
Method in brief: (§2)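 Mice given test article ip 24 h before bicuculline (0.3 mg/kg sc). Latency to onset of generalized tonic-clonic seizures was recorded in seconds and expressed as % of saline control. Means ± SEM, n ≥ 6 per group.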

Mus musculus [5] = assay: Anticonvulsant activity is the ability to delay the onset of bicuculline induced seizures in mouse at 24 hr after pretreament with compound (3 mg/kg, ip); type: functional; method in brief: as §2
Rattus norvegicus [6] = species: Rattus norvegicus; assay: Enzymatic hydrolysis of cholesteryl [14C]-compound by Rat Brain Homogenate at 30 min; type: functional; method in brief: as §1
Rattus norvegicus [7] = species: Rattus norvegicus; assay: Enzymatic hydrolysis of cholesteryl [14C]-compound by Rat Brain Homogenate at 60 min; type: functional; method in brief: as §1
Mus musculus [8] = assay: Evaluation of General motor activity in mouse 60 mins postinjection (ip) of 33 mg/kg*; type: functional
Method in brief: (§3)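 Male BALB-c mice (18-24 g) given compound ip in 25% propylene glycol/water. Each was monitored singly for 60 min in an electronic activity monitor. Cumulative activity was expressed as % of vehicle control; mean ± SEM, n = 6, t test.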

Mus musculus [9] = assay: Uptake of the [14C]-compound in mouse liver 15 minutes after sc administration of 24 mg/kg.; type: functional; settings: route subcutaneous, in the assay text read “mouse brain” for “mouse liver”
Method in brief: (§4)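 [14C]-labeled ester injected sc into mice in 25% propylene glycol/water. At the stated time, brain and liver were homogenized in SDS/urea/EDTA phosphate solvent, pH 7.4, and counted by liquid scintillation. Uptake was calculated per gram tissue (nmol/g).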

Mus musculus [10] = assay: Anticonvulsant activity is the ability to increase the survival time of mouse ssubjected to bicuculline induced seizures at 24 hr after pretreament with compound (30 mg/kg, ip); type: functional
Mus musculus [11] = assay: Uptake of the [14C]-compound in mouse brain 5 minutes after sc administration of 24 mg/kg.; type: functional; settings: route subcutaneous; method in brief: as §4
Mus musculus [12] = assay: Brain penetration index is the ratio of the uptake in brain/liver X 100, 5 min after sc administration of 24 mg/kg of the [14C]-compound.; type: functional; settings: route subcutaneous
Method in brief: (§5)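 [14C]-labeled ester injected sc into mice in 0.5 mL of 25% propylene glycol in water, killed at 5 min. Brain and liver were weighed and homogenized in SDS/6 M urea/EDTA phosphate solvent, pH 7.4, then counted by liquid scintillation. BPI = [brain]/[liver] × 100. Means ± SEM, n = 3.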

Mus musculus [13] = assay: Evaluation of General motor activity in mouse 60 mins postinjection (ip) of 3 mg/kg; type: functional; method in brief: as §3
Mus musculus [14] = assay: Uptake of the [14C]-compound in mouse liver 60 minutes after sc administration of 24 mg/kg.; type: functional; settings: route subcutaneous, in the assay text read “mouse brain” for “mouse liver”
Mus musculus [15] = assay: Anticonvulsant activity is the ability to delay the onset of bicuculline induced seizures in mouse at 24 hr after pretreament with compound (16 mg/kg, ip); type: functional; method in brief: as §2
Mus musculus [16] = assay: Uptake of the [14C]-compound in mouse liver 180 min after sc administration of 24 mg/kg.; type: functional; settings: route subcutaneous, in the assay text read “mouse brain” for “mouse liver”; method in brief: as §4
Mus musculus [17] = assay: Anticonvulsant activity is the ability to delay the onset of bicuculline induced seizures in mouse at 24 hr after pretreament with compound (84 mg/kg, ip); type: functional; method in brief: as §2
Mus musculus [18] = assay: Evaluation of General motor activity in mouse 60 mins postinjection (ip) of 10 mg/kg; type: functional; method in brief: as §3
Mus musculus [19] = assay: Uptake of the [14C]-compound in mouse liver 5 minutes after sc administration of 24 mg/kg.; type: functional; settings: route subcutaneous; method in brief: as §4
Mus musculus [20] = assay: Anticonvulsant activity is the ability to increase the survival time of mouse ssubjected to bicuculline induced seizures at 24 hr after pretreament with compound (16 mg/kg, ip); type: functional
Mus musculus [21] = assay: Anticonvulsant activity is the ability to increase the survival time of mouse ssubjected to bicuculline induced seizures at 24 hr after pretreament with compound (3 mg/kg, ip); type: functional
Mus musculus [22] = assay: Uptake of the [14C]-compound in mouse liver 5 minutes after sc administration of 41 mg/kg.; type: functional; settings: route subcutaneous
Method in brief: (§6)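 Mice were given the 14C-labeled compound sc in 25% propylene glycol in water and killed at 5 min. Liver was removed, weighed and homogenized in 1% SDS in 6 M urea with 19 mM EDTA and 0.03 M phosphate, pH 7.4. Homogenate aliquots were counted by liquid scintillation, and uptake per gram of tissue was calculated. Mean ± SEM, n = 3.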

Mus musculus [23] = assay: Uptake of the [14C]-compound in mouse brain 5 minutes after sc administration of 41 mg/kg.; type: functional; settings: route subcutaneous; method in brief: as §4
Mus musculus [24] = assay: Evaluation of General motor activity in mouse 60 mins postinjection (ip) of 16 mg/kg; type: functional; method in brief: as §3
Mus musculus [25] = assay: Brain penetration index is the ratio of the uptake in brain/liver X 100, 5 min after sc administration of 41 mg/kg of the [14C]-compound.; type: functional; settings: route subcutaneous; method in brief: as §5
Mus musculus [26] = assay: Uptake of the [14C]-compound in mouse brain 15 minutes after sc administration of 41 mg/kg.; type: functional; settings: route subcutaneous; method in brief: as §4
Mus musculus [27] = assay: Anticonvulsant activity is the ability to increase the survival time of mouse ssubjected to bicuculline induced seizures at 24 hr after pretreament with compound (36 mg/kg, ip); type: functional
Mus musculus [28] = assay: Uptake of the [14C]-compound in mouse liver 5 minutes after sc administration of 90 mg/kg.; type: functional; settings: route subcutaneous; method in brief: as §6
Mus musculus [29] = assay: Anticonvulsant activity is the ability to delay the onset of bicuculline induced seizures in mouse at 24 hr after pretreament with compound (12mg/kg, ip); type: functional; method in brief: as §2
Mus musculus [30] = assay: Anticonvulsant activity is the ability to delay the onset of bicuculline induced seizures in mouse at 24 hr after pretreament with compound (36 mg/kg, ip); type: functional; method in brief: as §2
Mus musculus [31] = assay: Anticonvulsant activity is the ability to delay the onset of bicuculline induced seizures in mouse at 24 hr after pretreament with compound (25 mg/kg, ip); type: functional; method in brief: as §2
Mus musculus [32] = assay: Anticonvulsant activity is the ability to increase the survival time of mouse ssubjected to bicuculline induced seizures at 24 hr after pretreament with compound (50 mg/kg, ip); type: functional
Mus musculus [33] = assay: Anticonvulsant activity is the ability to delay the onset of bicuculline induced seizures in mouse at 24 hr after pretreament with compound (50 mg/kg, ip); type: functional; method in brief: as §2
Mus musculus [34] = assay: Brain penetration index is the ratio of the uptake in brain/liver X 100, 5 min after sc administration of 90 mg/kg of the [14C]-compound.; type: functional; settings: route subcutaneous; method in brief: as §5
Mus musculus [35] = assay: Anticonvulsant activity is the ability to increase the survival time of mouse ssubjected to bicuculline induced seizures at 24 hr after pretreament with compound (25 mg/kg, ip); type: functional
Mus musculus [36] = assay: Uptake of the [14C]-compound in mouse brain 45 minutes after sc administration of 90 mg/kg.; type: functional; settings: route subcutaneous; method in brief: as §4
Mus musculus [37] = assay: Uptake of the [14C]-compound in mouse brain 15 minutes after sc administration of 90 mg/kg.; type: functional; settings: route subcutaneous; method in brief: as §4
Mus musculus [38] = assay: Uptake of the [14C]-compound in mouse brain 5 minutes after sc administration of 90 mg/kg.; type: functional; settings: route subcutaneous; method in brief: as §4
Mus musculus [39] = assay: Evaluation of General motor activity in mouse 60 mins postinjection (ip) of 12 mg/kg; type: functional; method in brief: as §3
Mus musculus [40] = assay: Anticonvulsant activity is the ability to increase the survival time of mouse ssubjected to bicuculline induced seizures at 24 hr after pretreament with compound (17mg/kg, ip); type: functional
Mus musculus [41] = assay: Anticonvulsant activity is the ability to delay the onset of bicuculline induced seizures in mouse at 24 hr after pretreament with compound (17 mg/kg, ip); type: functional; method in brief: as §2
Mus musculus [42] = assay: Anticonvulsant activity is the ability to increase the survival time of mouse ssubjected to bicuculline induced seizures at 24 hr after pretreament with compound (12 mg/kg, ip); type: functional
Mus musculus [43] = assay: Evaluation of General motor activity in mouse 60 mins postinjection (ip) of 36 mg/kg =; type: functional; method in brief: as §3
Mus musculus [44] = assay: Brain penetration index is the ratio of the uptake in brain/liver X 100, 5 min after sc administration of 74 mg/kg of the [14C]-compound.; type: functional; settings: route subcutaneous; method in brief: as §5
Mus musculus [45] = assay: Evaluation of General motor activity in mouse 60 mins postinjection (ip) of 128 mg/kg; type: functional; method in brief: as §3
Mus musculus [46] = assay: Uptake of the [14C]-compound in mouse liver 5 minutes after sc administration of 74 mg/kg.; type: functional; settings: route subcutaneous; method in brief: as §6
Mus musculus [47] = assay: Evaluation of General motor activity in mouse 60 mins postinjection (ip) of 60 mg/kg; type: functional; method in brief: as §3
Mus musculus [48] = assay: Uptake of the [14C]-compound in mouse brain 5 minutes after sc administration of 74 mg/kg.; type: functional; settings: route subcutaneous; method in brief: as §4
Mus musculus [49] = assay: Evaluation of General motor activity in mouse at dose 200 mg/kg; type: functional; method in brief: as §3
[50] = Partition coefficient in 1-octanol/water system measured using radio active compounds; type: physicochemical
Method in brief: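 1-Octanol/water partition coefficient, measured with the 14C-labeled compounds.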

SMILES: CC(C)CCCC(C)C1CCC2C3CC=C4CC(OC(=O)CCCN)CCC4(C)C3CCC12C (configuration not stated)
K [1]: 110
IC50 [2]: 10 µM
Amount of unreacted substrate (Rattus norvegicus [3]): 53
Onset seizure (Mus musculus [4]): 130
Onset seizure (Mus musculus [5]): 120
Amount of unreacted substrate (Rattus norvegicus [6]): 43.5
Amount of unreacted substrate (Rattus norvegicus [7]): 34.5
Motor activity (Mus musculus [8]): 15
Brain concentration (Mus musculus [9]): 0.67 nmol/g
Survival time (Mus musculus [10]): 104
Brain concentration (Mus musculus [11]): 0.17 nmol/g
Brain penetration index (Mus musculus [12]): 25%
Motor activity (Mus musculus [13]): 67
Brain concentration (Mus musculus [14]): 0.79 nmol/g
Onset seizure (Mus musculus [15]): 129
Brain concentration (Mus musculus [16]): 0.6 nmol/g
Onset seizure (Mus musculus [17]): 137
Motor activity (Mus musculus [18]): 49
Liver concentration (Mus musculus [19]): 0.69 nmol/g
Survival time (Mus musculus [20]): 101 and 109
Survival time (Mus musculus [21]): 95

SMILES: C[C@@H]1CC2C3CCC4=CC(=O)C=CC4(C)C3(F)C(O)CC2(C)C1(O)C(=O)COC(=O)CCCN (some centres not stated)
K [1]: 0.9
Liver concentration (Mus musculus [22]): 10.8 nmol/g
Brain concentration (Mus musculus [23]): 8.7 nmol/g
Motor activity (Mus musculus [24]): 94
Brain penetration index (Mus musculus [25]): 81%
Brain concentration (Mus musculus [26]): 21.5 nmol/g

SMILES: CC/C=C/C/C=C/C/C=C/CCCCCCCCOC(=O)CCCN
Survival time (Mus musculus [27]): 62
Liver concentration (Mus musculus [28]): 142 nmol/g
Onset seizure (Mus musculus [29]): 102
Onset seizure (Mus musculus [30]): 50
IC50 [2]: 40 µM
Onset seizure (Mus musculus [31]): 78
Survival time (Mus musculus [32]): 63
Onset seizure (Mus musculus [33]): 40
Brain penetration index (Mus musculus [34]): 2%
Survival time (Mus musculus [35]): 68
Brain concentration (Mus musculus [36]): 24.9 nmol/g
Brain concentration (Mus musculus [37]): 11 nmol/g
Brain concentration (Mus musculus [38]): 3.5 nmol/g
Motor activity (Mus musculus [39]): 90
Survival time (Mus musculus [40]): 111
Onset seizure (Mus musculus [41]): 73
Survival time (Mus musculus [42]): 118
Motor activity (Mus musculus [43]): 74

SMILES: CCCCOC(=O)CCCN
Brain penetration index (Mus musculus [44]): 74%
Motor activity (Mus musculus [45]): 83
Liver concentration (Mus musculus [46]): 28 nmol/g
Motor activity (Mus musculus [47]): 89
Brain concentration (Mus musculus [48]): 19.2 nmol/g

K [50]: 0.004
SMILES: NCCCC(=O)O [GAMMA-AMINOBUTYRIC ACID]
Motor activity (Mus musculus [49]): 100

From ChEMBL document CHEMBL1122655, “Gamma-aminobutyric acid esters. 1. Synthesis, brain uptake, and pharmacological studies of aliphatic and steroid esters of gamma-aminobutyric acid” (J Med Chem, 1984)
